From ChEMBL document CHEMBL4145661, “H2O2/Peroxynitrite-Activated Hydroxamic Acid HDAC Inhibitor Prodrugs Show Antileukemic Activities against AML Cells” (ACS Med Chem Lett, 2018)
Calls of active or inactive are those of the source. The calls are words filed in the database; no cut-off is given here.

Legend:
[1] = biological target: T1, Histone deacetylase (Homo sapiens) (UniProt Q13547+O15379+Q9UBN7+Q92769+Q9UQL6+Q8WUI4+Q9BY41+Q96DB2+P56524+Q9UKV0+Q969S8); settings: at 1 µM
[2] = tested on: MV4-11; test: Cytotoxicity against human MV4-11 cells assessed as reduction in cell viability at 0.25 to 1 uM cotreated with 4-CPA measured after 72 hrs by MTT assay; assay type: functional, cell-based
[3] = tested on: PBMC; test: Cytotoxicity against human PBMC assessed as reduction in cell viability after 72 hrs by MTT assay; assay type: functional, cell-based
Method in brief: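 Peripheral blood mononuclear cells from two healthy donors, viability measured by MTT assay.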

[4] = tested on: MV4-11; test: Cytotoxicity against human MV4-11 cells assessed as reduction in cell viability at 0.05 to 0.5 uM cotreated with up to 500 nM of 4-CPA measured after 72 hrs by MTT assay; assay type: functional, cell-based
[5] = tested on: MV4-11; test: Potentiation of cytarabine-induced cytotoxicity against human MV4-11 cells assessed as increase in cleaved caspase 3 level at 0.5 uM after 24 hrs by Western blot analysis; assay type: functional, cell-based
Method in brief: (§1)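 MV4-11 cells exposed 24 h to prodrug (2.5 or 0.5 μM) and/or cytarabine (0.5 μM). Cleaved caspase-3 and cleaved PARP-1 detected by Western blot.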

[6] = biological target: T1, Histone deacetylase (Homo sapiens); test: Inhibition of HDAC in human U937 cells assessed as increase in acetylation of histone H4 after 6 hrs by Western blot analysis; assay type: cell-based
[7] = tested on: MV4-11; test: Potentiation of cytarabine-induced cytotoxicity against human MV4-11 cells assessed as increase in cleaved PARP level at 0.5 uM after 24 hrs by Western blot analysis; assay type: functional, cell-based
Method in brief: as §1

[8] = biological target: T1, Histone deacetylase (Homo sapiens); test: Inhibition of HDAC in human MV4-11 cells assessed as increase in acetylation of histone H4 after 6 hrs by Western blot analysis; assay type: cell-based
Method in brief: (§2)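 Western blot of MV4-11 cells after 6 h exposure at the indicated concentrations, probing acetyl-histone H4 and acetyl-α-tubulin. Densitometry normalized to GAPDH, fold change relative to SAHA treatment. Blot representative of three experiments.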

[9] = biological target: T1, Histone deacetylase (Homo sapiens); test: Inhibition of HDAC in human PBMC assessed as increase in acetylation of histone H4 at 5 to 10 uM after 6 hrs by Western blot analysis; assay type: cell-based
Method in brief: (§3)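 Peripheral blood mononuclear cells from one healthy donor, treated at 5 and 10 μM and compared against vehicle control. Acetyl-histone H4 and acetyl-α-tubulin assessed by Western blot.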

[10] = biological target: T1, Histone deacetylase (Homo sapiens); test: Inhibition of HDAC in human PBMC assessed as increase in acetylation of alpha-tubulin at 5 to 10 uM after 6 hrs by Western blot analysis; assay type: cell-based
Method in brief: as §3

[11] = biological target: T1, Histone deacetylase (Homo sapiens); test: Inhibition of HDAC in human U937 cells assessed as increase in acetylation of alpha-tubulin after 6 hrs by Western blot analysis; assay type: cell-based
[12] = tested on: MV4-11; test: Cytotoxicity against human MV4-11 cells assessed as reduction in cell viability after 72 hrs by MTT assay; settings: MV4-11, 72 h
[13] = biological target: T1, Histone deacetylase (Homo sapiens); test: Inhibition of HDAC in human MV4-11 cells assessed as increase in acetylation of alpha-tubulin after 6 hrs by Western blot analysis; assay type: cell-based
Method in brief: as §2

[14] = tested on: U-937; test: Cytotoxicity against human U937 cells assessed as reduction in cell viability after 72 hrs by MTT assay; settings: U-937, 72 h
[15] = tested on: MV4-11; test: Potentiation of cytarabine-induced cytotoxicity against human MV4-11 cells assessed as reduction in cell viability at 0.5 uM after 72 hrs by MTT assay; assay type: functional, cell-based
Method in brief: (§4)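 MV4-11 cells given prodrug (2.5 or 0.5 μM) with cytarabine for 72 h. Viability by MTT; mean ± SD, n = 6.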

[16] = tested on: MV4-11; test: Cytotoxicity against human MV4-11 cells assessed as reduction in cell viability up to 10 uM after 72 hrs by MTT assay; assay type: functional, cell-based
[17] = tested on: U-937; test: Cytotoxicity against human U937 cells assessed as reduction in cell viability at 0.25 to 2.5 uM after 72 hrs by MTT assay; assay type: functional, cell-based
[18] = tested on: MV4-11; test: Potentiation of cytarabine-induced cytotoxicity against human MV4-11 cells assessed as increase in cleaved PARP level at 2.5 uM after 24 hrs by Western blot analysis; assay type: functional, cell-based
Method in brief: as §1

[19] = tested on: MV4-11; test: Cytotoxicity against human MV4-11 cells assessed as reduction in cell viability at 2.5 uM pretreated with GSH for 2 hrs followed by compound addition measured after 72 hrs by MTT assay; assay type: functional, cell-based
[20] = tested on: MV4-11; test: Potentiation of cytarabine-induced cytotoxicity against human MV4-11 cells assessed as increase in cleaved caspase 3 level at 2.5 uM after 24 hrs by Western blot analysis; assay type: functional, cell-based
Method in brief: as §1

[21] = tested on: MV4-11; test: Cytotoxicity against human MV4-11 cells assessed as reduction in cell viability at 2.5 uM pretreated with BSO for 2 hrs followed by compound addition measured after 72 hrs by MTT assay; assay type: functional, cell-based
[22] = Chemical stability of the compound in PBS at 100 uM at pH 7.4 after 72 hrs at 37 degC in presence of GSH by HPLC method; assay type: physicochemical; settings: buffer, pH 7.4, 72 h
[23] = tested on: MV4-11; test: Potentiation of cytarabine-induced cytotoxicity against human MV4-11 cells assessed as reduction in cell viability at 2.5 uM after 72 hrs by MTT assay; assay type: functional, cell-based
Method in brief: as §4

[24] = tested on: MV4-11; test: Cytotoxicity against human MV4-11 cells assessed as reduction in cell viability at 2.5 uM pretreated with LPS for 2 hrs followed by compound addition measured after 72 hrs by MTT assay; assay type: functional, cell-based
[25] = tested on: MV4-11; test: Cytotoxicity against human MV4-11 cells assessed as reduction in cell viability at 2.5 uM pretreated with SOD for 2 hrs followed by compound addition measured after 72 hrs by MTT assay; assay type: functional, cell-based
[26] = tested on: MV4-11; test: Cytotoxicity against human MV4-11 cells assessed as reduction in cell viability at 2.5 uM pretreated with catalase for 2 hrs followed by compound addition measured after 72 hrs by MTT assay; assay type: functional, cell-based
[27] = tested on: MV4-11; test: Cytotoxicity against human MV4-11 cells assessed as reduction in cell viability at 2.5 uM pretreated with GSHEE for 2 hrs followed by compound addition measured after 72 hrs by MTT assay; assay type: functional, cell-based

COc1cc(/C=C/C(=O)N2CCC=CC2=O)cc(OC)c1OCCCCCCC(=O)NO
inhibition [1]: 32% | Activity [2]: Active

O=C(CCCCCCC(=O)Nc1ccccc1)NO
Activity [3]: Active | Activity [4]: inactive

COc1cc(/C=C/C(=O)N2CCC=CC2=O)cc(OC)c1OCCCCCCC(=O)NOCc1ccc(B(O)O)cc1
Activity [5]: Active | inhibition [6]: Dose-dependent effect | Activity [7]: Active | IC50 [3]: 7.6 to 10 µM | inhibition [8]: Dose-dependent effect | inhibition [9]: inactive | inhibition [10]: inactive | inhibition [11]: Dose-dependent effect | IC50 [12]: 0.7 µM | inhibition [13]: Dose-dependent effect | IC50 [14]: 1.61 µM | Activity [15]: Active

O=C(CCCCCCC(=O)Nc1ccccc1)NCCc1ccc(B(O)O)cc1
Activity [16]: inactive

CC(=O)Oc1ccc(CCl)cc1
IC50 [12]: 1.13 µM

COC(=O)CCCCCCOc1c(OC)cc(/C=C/C(=O)N2CCC=CC2=O)cc1OC
Activity [17]: inactive

O=C(CCCCCCC(=O)Nc1ccccc1)NOCc1ccc(B(O)O)cc1
inhibition [6]: Dose-dependent effect | IC50 [3]: > 10 µM | inhibition [8]: Dose-dependent effect | inhibition [9]: inactive | Activity [18]: Active | inhibition [10]: inactive | Activity [19]: inactive | Activity [20]: Active | inhibition [11]: Dose-dependent effect | Activity [21]: Active | IC50 [12]: 3.07 µM | Stability [22]: Stable | inhibition [13]: Dose-dependent effect | Activity [23]: Active | Activity [24]: Active | Activity [25]: Active | IC50 [14]: 6.13 µM | Activity [26]: inactive | Activity [27]: inactive
